Assay outcomes as filed in PubChem BioAssay.
E-selectin induc = E-selectin induction in HUVECs, primary screen, imaging, HUVEC, immunofluorescence imaging, single point; normalized: neutral wells 0, TNF-alpha wells 100; activation, % at 7.58 µM; actives 0.37% (n = 260,000);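 active = mean E-selectin-positive cell signal at least 10% of the positive control, reached in at least 60% of replicates, without over 20% cell loss; inconclusive = no rule given, readout overlaps actives, possibly toxicity-flagged; inactive = the rest, including those meeting only one limit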
Target sequence (P16581 whole entry, looked up): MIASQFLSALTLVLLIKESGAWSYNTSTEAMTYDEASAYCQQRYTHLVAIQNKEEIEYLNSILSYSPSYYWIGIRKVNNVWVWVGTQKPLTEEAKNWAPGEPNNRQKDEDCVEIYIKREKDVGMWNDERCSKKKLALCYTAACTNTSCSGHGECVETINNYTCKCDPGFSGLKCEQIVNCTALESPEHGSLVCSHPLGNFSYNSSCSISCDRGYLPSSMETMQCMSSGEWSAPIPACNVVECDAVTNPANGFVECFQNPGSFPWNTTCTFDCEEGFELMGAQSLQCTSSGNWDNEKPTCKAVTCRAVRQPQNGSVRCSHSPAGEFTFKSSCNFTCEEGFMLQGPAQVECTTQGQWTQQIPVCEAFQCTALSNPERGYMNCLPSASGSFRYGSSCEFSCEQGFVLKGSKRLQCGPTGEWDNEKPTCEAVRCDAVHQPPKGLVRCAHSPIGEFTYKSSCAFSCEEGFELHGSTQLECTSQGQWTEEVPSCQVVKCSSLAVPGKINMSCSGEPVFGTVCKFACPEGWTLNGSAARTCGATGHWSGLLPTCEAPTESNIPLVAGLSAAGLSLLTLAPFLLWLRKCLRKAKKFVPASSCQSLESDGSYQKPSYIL
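Read-out basis: % PE-positive cells; Test system: HUVEC primary endothelial cells; Technique: immunofluorescence imaging; Dosing: single-point compound dose.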
DENV2 CPE = inhibitors of DENV2 cytopathic effect, primary screen, cell-based, plate reader, single concentration; actives 1.7% (n = 350,000); DENV2-infected cells, cytopathic effect rescue; CPE inhibition, % at 9.99 µM; in the data active = CPE inhibition above about 20%, passing the limit was not always enough; inconclusive = no clear call, values can overlap the other calls; tested in BHK-21 cells;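 note: 0% = median of neutral control wells and 100% = median of positive control wells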
C2C12 statin = suppressors of statin myotoxicity in C2C12 myotubes, primary screen, cell-based, single point, plate reader; rescue of ATP level, % at 7.49 µM; actives 0.78% (n = 330,000); AID 602340, 2012; C2C12 myotubes + simvastatin, ATP luminescence, 48 h; scaled: DMSO 0, geranylgeraniol control 100;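 active = mean ATP rescue above about 67%, or every replicate alone reaching that limit, limit read from the data, passing the limit was not always enough; inconclusive = no clear call, values can overlap the other calls; inactive = mean under the limit and some replicate under it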;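 note: myotubes were challenged with 10 µM simvastatin during compound exposure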
The depositor's hits bear a star; ? = inconclusive; nt = not tested or not shown; ! = not confirmed by another sample. Hits are enriched below; roughly 2.2% of the tested compounds scored in any of these assays.

SMILES | E-selectin induc | DENV2 CPE | C2C12 statin
C[C@H](CO)N1C[C@H](C)[C@H](CN(C)Cc2ccncc2)Oc2ncc(Br)cc2C1=O | -0.7 | 84.9*! | 9.2
C[C@@H]1CN([C@H](C)CO)C(=O)c2cccc(NC(=O)c3ccncc3)c2O[C@@H]1CN(C)C(=O)NC1CCCCC1 | nt | 4.9 | 34.4
COc1c(Cl)cc(Br)c(OC)c1C(=O)NC(=O)Nc1nc(C)cc(C)n1 | -4.0 | 32.0* | nt
O=C(C[C@@H]1C[C@H]2c3cc(NC(=O)c4cccnc4)ccc3O[C@H]2[C@@H](CO)O1)NCC1CC1 | -0.3 | -1.6 | -14.2
O=C(C1CC1)N1[C@H](CO)[C@H](c2ccccc2)C12CN(CCC(F)(F)F)C2 | 0.0 | 16.1 | nt
COc1ccc(S(=O)(=O)Nc2ccc3c(c2)C(=O)N([C@@H](C)CO)C[C@H](C)[C@H](CN(C)C(=O)Nc2c(C)noc2C)O3)cc1 | 0.1 | 0.5 | nt
COc1ccc(CC(=O)Nc2cc(C)on2)cc1 | nt | nt | 136.9*
C[N+](C)(C)CC/C=C1/c2ccccc2CSc2ccccc21 | nt | nt | 12.2
COc1ccccc1C(=O)Nc1ccc2c(c1)C(=O)N(C)C[C@@H](OC)[C@H](C)CN(CC1CC1)[C@@H](C)CO2 | 0.0 | 5.8 | 37.4
CCCN(CCC)C(=O)c1ccccc1C(=O)N(CCC)CCC | -0.4 | nt | 6.3
Cc1cccc(N(CC(=O)Nc2ccccc2F)S(C)(=O)=O)c1 | 0.1 | nt | 1.5
Cc1noc(C)c1NC(=O)N(C)C[C@@H]1OCCCC[C@H](C)Oc2ccc(NC(=O)c3ccncc3)cc2C(=O)N([C@@H](C)CO)C[C@@H]1C | -0.1 | 17.8 | -22.1
CC1(C)CC(C(=O)Nc2nccs2)CCO1 (centres undefined) | nt | nt | 120.9*
COc1ccc(CN(C)C[C@H]2Oc3ccc(NC(=O)Nc4c(C)noc4C)cc3CC(=O)N([C@H](C)CO)C[C@@H]2C)cc1 | -0.4 | 4.1 | nt
C[C@H]1CN([C@@H](C)CO)C(=O)c2cccc(NC(=O)Nc3ccc4c(c3)OCO4)c2O[C@H]1CN(C)C(=O)Nc1ccc2c(c1)OCO2 | -0.2 | -4.8 | 27.1
COc1cc(C)c(S(=O)(=O)N2CCCC2)cc1C(C)C | nt | 14.1 | 7.5
Cc1ccc(S(=O)(=O)Nc2ccc3c(c2)C(=O)N([C@H](C)CO)C[C@@H](C)[C@H](CN(C)S(=O)(=O)c2ccc(C)cc2)O3)cc1 | -0.2 | 17.6 | 9.8
CN(C)C(=O)C[C@H]1CC[C@@H]2[C@H](COC[C@@H](O)CN2CC2CCCCC2)O1 | 0.0 | -2.3 | -4.1
Cc1ccccc1S(=O)(=O)NC(=O)C1(C)CCN1C(=O)CCc1ccccc1 (centres undefined) | nt | -17.9 | 1.7
Cc1ccccc1OCC(O)Cn1c(Br)nc2c1c(=O)n(C)c(=O)n2C (centres undefined) | 51.0* | 3.3 | 4.3
O=C(NCCCN1CCC(Cc2ccccc2)CC1)C1CCN(S(=O)(=O)N2CCOCC2)CC1 | nt | nt | 90.0*
CCNC(=O)Cn1cc(C#N)c2ccccc21 | nt | nt | 92.6*
Cc1noc(C)c1S(=O)(=O)Nc1ccc2c(c1)C(=O)N([C@@H](C)CO)C[C@H](C)[C@H](CN(C)C(=O)CCC(F)(F)F)OCCCC[C@H](C)O2 | -0.2 | 33.9* | nt
CO[C@H]1CN(C)C(=O)c2cc(NC(=O)c3ccccc3F)ccc2OC[C@@H](C)N(C)C[C@H]1C | -0.2 | 0.7 | -13.3
N#C[C@@H]1[C@H](c2ccccc2)[C@H](CO)N1C(=O)CCN1CCCCC1 | 0.0 | -4.3 | 0.6
SMILES | E-selectin induc | DENV2 CPE | C2C12 statin
CCN(CC)CCCNc1nc(C)cc(COC)c1C#N | 1.5 | 44.5* | nt
O=C(C[C@H]1CC[C@@H](NC(=O)Cc2cccnc2)[C@@H](CO)O1)Nc1ccccc1 | 0.5 | 3.0 | nt
COc1cccc(NC(=O)N(C)C[C@H]2Oc3cc(/C=C/c4ccccc4)ccc3S(=O)(=O)N([C@@H](C)CO)C[C@@H]2C)c1 | 0.6 | 5.7 | -44.5
O=C(O)c1c[nH]c2ccc(S(=O)(=O)N3CCN(c4ccc(F)cc4)CC3)cc2c1=O | nt | 0.4 | -19.0
O=C(NCC1CCCCC1)[C@H]1[C@H](CO)[C@H]2Cn3c(cccc3=O)[C@H]2N1Cc1ccccn1 | 0.4 | 0.8 | 3.9
CC(C)Cn1c(N)c(C(=O)COC(=O)c2cc(-c3ccco3)nc3ccccc23)c(=O)n(C)c1=O | 0.0 | 8.6 | 0.7
COc1ccc(CCNC2CC(=O)N(N(C)C)C2=O)cc1OC (centres undefined) | nt | -5.3 | 0.6
C[C@@H]1CN([C@@H](C)CO)C(=O)Cc2cc(NC(=O)Cn3cnnn3)ccc2O[C@H]1CN(C)C(=O)Nc1ccc2c(c1)OCO2 | -2.9 | -3.7 | 0.1
CN(C)c1ccc(CCc2ccc(N)cc2)cc1 | nt | 26.3* | 10.0
O=C(c1ccccc1Cc1ccccc1)N1CCN(S(=O)(=O)c2ccccc2)CC1 | 0.3 | 68.2* | 6.7
COc1ccc(S(=O)(=O)n2nc(OC(=O)C3CCCCC3)cc2N)cc1 | nt | nt | 105.8*
O=c1c2[nH]c3cccc(Cl)c3c2ncn1CCN1CCCCC1 | nt | nt | 102.9*
CNC[C@@H]1Oc2ccc(NS(=O)(=O)c3ccc(C)cc3)cc2C(=O)N([C@@H](C)CO)C[C@@H]1C | 0.5 | 3.7 | 0.9
CCOc1ccc(-c2nc(CSCC(=O)NC3CC3)c(C)o2)cc1 | nt | nt | 6.3
C[C@H](CO)N1C[C@H](C)[C@H](CN(C)Cc2ccc(C(=O)O)cc2)Oc2c(NC(=O)C3CC3)cccc2C1=O | -0.4 | 9.2 | -37.0
O=C(CN1CCOCC1)N1c2ccccc2Sc2ccc(Cl)cc21 | 0.1 | -3.6 | 4.2
S=C(NCc1ccc(Cl)cc1)Nc1ccccc1 | nt | -3.1 | 128.7*
Cc1cc(C)n(C(=O)c2ccc(Cl)c(F)c2F)n1 | 0.1 | 2.1 | nt
COc1ccc(CN=CC2=C(O)CNC2=O)cc1OC | nt | nt | 94.4*
C[C@H]1CN([C@@H](C)CO)C(=O)c2cccc(NC(=O)C3CC3)c2O[C@@H]1CN(C)C(=O)NC1CCCCC1 | 0.1 | 54.1* | -7.0
Cc1ccnc(SCC(=O)Nc2cc(C)on2)n1 | -0.8 | 3.7 | nt
CN(C)CC(=O)N1CCCCN2[C@H](CO)[C@H](c3ccc(-c4cccnc4)cc3)[C@@H]2C1 | 0.1 | 21.5* | nt
O=C1C(c2ccc(F)cc2)N(C2CCCCC2)C(=O)CN1C1CCCC1 (centres undefined) | nt | nt | -3.3
